Test results from ChEMBL document CHEMBL1268876, “Intrinsic electrophilicity of the 4-methylsulfonyl-2-pyridone scaffold in glucokinase activators: role of glutathione-S-transferases and in vivo quantitation of a glutathione conjugate in rats” (Bioorg Med Chem Lett, 2010).

Key:
[1] = Chemical stability assessed as formation of compound 2 in pH 7.4 phosphate buffer in presence of 5 mM GSH for 60 mins at 37 degC at 10 uM by UV chromatography; assay type: physicochemical; conditions: pH 7.4, 1 h
In short: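 Test compound at 10 µM in 0.1 M phosphate buffer, pH 7.4, with or without 5 mM GSH, 60 min at 37 °C in a shaking water bath open to air. Stopped with ice-cold acetonitrile containing 0.1% formic acid, then centrifuged. Supernatant analyzed by LC–MS/MS and UV (300 nm) on a C18 column with an ammonium formate/acetonitrile gradient.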

[2] = Metabolic stability in presence of human placental GST assessed as formation of compound at 10 uM in presence of 5 mM GSH and 1.3 mM NADPH by UV chromatography; assay type: ADME
In short: (§1)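 Test compound at 10 µM with 5 mM GSH in human liver microsomes (NADPH-supplemented or not), human liver cytosol, or human placental GST. Incubated 60 min at 37 °C in a shaking water bath open to air; microsomal and cytosolic reactions started by adding the matrix. Controls lacked NADPH and/or GSH. Quenched with ice-cold acetonitrile containing 0.1% formic acid, then centrifuged. Supernatant analyzed by LC–MS/MS with UV detection at 300 nm.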

[3] = Metabolic stability in human liver cytosol assessed as formation of compound at 10 uM in presence of 5 mM GSH and 1.3 mM NADPH by UV chromatography; assay type: ADME; in short: as §1
Liver microsomes [4] = assay: Metabolic stability in human liver microsomes assessed as formation of compound at 10 uM in presence of 5 mM GSH and 1.3 mM NADPH by UV chromatography; assay type: ADME, Microsome; in short: as §1
Liver microsomes [5] = assay: Metabolic stability in human liver microsomes assessed as formation of compound at 10 uM in presence of 5 mM GSH and in absence of NADPH by UV chromatography; assay type: ADME, Microsome; in short: as §1

Row | SMILES | Stability [1] | Stability [2] | Stability [3] | Stability (Liver microsomes [4]) | Stability (Liver microsomes [5])
1 | Cc1cnc(NC(=O)[C@H](CC2CCCC2)n2cccc(S(C)(=O)=O)c2=O)cn1 | Stable | Stable | Stable | Stable | Stable
2 | Cc1cnc(NC(=O)[C@H](CC2CCCC2)n2cc(S(C)(=O)=O)ccc2=O)cn1 | Stable | Stable | Stable | Stable | Stable

The next lines start with the values.

Row | Stability [1] | Stability [2] | Stability [3] | Stability (Liver microsomes [4]) | Stability (Liver microsomes [5]) | SMILES
3 | Stable | Unstable | Unstable | Stable | Stable | Cc1cnc(NC(=O)[C@H](CC2CCCC2)n2ccc(Br)cc2=O)cn1
4 | Unstable | Unstable | Unstable | Unstable | Unstable | Cc1cnc(NC(=O)[C@H](CC2CCCC2)n2ccc(S(C)(=O)=O)cc2=O)cn1
5 | Stable | Stable | Stable | Stable | Stable | Cc1cnc(NC(=O)[C@H](CC2CCCC2)n2ccccc2=O)cn1
